# Assay outcomes from PubChem BioAssay.
# Compounds with a hit are over-represented: about 2.7% of the library has one in this group of screens.
# Wee1 degr inh = Wee1 degradation inhibitors, primary screen, cell-based, HeLa, Wee1K328M-luciferase, luminescence; Wee1-like protein kinase (Homo sapiens), P30291; HeLa Luc-Wee1K328M stability; 100% = proteasome inhibitor MG132 effect; reporter increase, % at 5 µM; 220,000 tested, 1.2% active; AID 1321, 2008;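 active = activation above the mean of all tested compounds plus 3 SD, set per screening run, cut at about 8.8% in these data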;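 note: cells exposed to compound for 20 h before luminescence read; 0% = DMSO alone and 100% = MG132 at 30 µM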
# TbHK1 inh = Trypanosoma brucei hexokinase 1 inhibitors, primary screen, biochemical, G6PDH-coupled NADH absorbance, MLSCN library; AID 1430, 2008; 220,000 tested, 0.11% active; inhibition, % at 10 µM; recombinant TbHK1, G6PDH-coupled NADH A340; hexokinase 1 [Trypanosoma brucei];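 active = inhibition of 50% or more in the single-dose primary screen; inactive = inhibition below 50%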
# 14-3-3 Bad inh = inhibitors of 14-3-3 zeta/Bad binding, primary screen, biochemical, TR-FRET, bovine 14-3-3 zeta. AID 781, 2007. inhibition, % at 21.7 µM. 14-3-3 protein zeta/delta (Bos taurus), P63103. TR-FRET 14-3-3zeta/Dy647-pBad peptide displacement, 1 h. 220,000 tested, 0.71% active;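 active = inhibition above about 70%, limit read from the data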;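 note: 0% = full 14-3-3 plus peptide FRET controls and 100% = background without 14-3-3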
# MDM2 E3 inh = MDM2-luciferase reporter signal enhancers, primary screen, MDM2 E3 ligase inhibitor project, cell-based, luminescence, 1536-well. E3 ubiquitin-protein ligase Mdm2 (Homo sapiens), Q00987. cell-based MDM2 ubiquitination luciferase reporter, 2 h; 0 = plate control, 100 = twice control, blank-subtracted. signal enhancement, % at 5 µM. 210,000 tested, 0.11% active. AID 1230, 2008;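 active = signal enhancement of 30% or more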;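 note: luminescence tracks abundance of the self-degrading MDM2-luciferase fusion protein; higher signal means inhibition of MDM2 E3 ligase activity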
#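 Assay system: stable mammalian line carrying autodegrading MDM2–luciferase fusion reporter; Input: 2000 cells in each well; Compound dosing: single-point 5 µM; Schedule: 2 h compound exposure at 37 °C; Signal: SteadyLite luciferase luminescence after 15 min room-temperature reagent incubation; Evaluation: % luminescence enhancement versus blank-corrected plate control mean; Benchmarks: plate controls and plate blanks.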
# Hck-Nef inh = inhibitors of Nef-activated human Hck kinase, primary screen, biochemical, Z-Lyte FRET, 384-well, Hck-YEEI. Recombinant Hck-YEEI plus Nef, Z-Lyte FRET kinase assay. AID 463187, 2010. Tyrosine-protein kinase HCK (Homo sapiens), P08631. inhibition, % at 20 µM. 220,000 tested, 0.68% active;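 active = Hck-Nef kinase inhibition above about 50%, limit read from the data; inactive = inhibition below that limit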;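 note: 0% = DMSO with Hck plus Nef and 100% = Hck alone without Nef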
# Target sequence (P08631 whole entry, looked up): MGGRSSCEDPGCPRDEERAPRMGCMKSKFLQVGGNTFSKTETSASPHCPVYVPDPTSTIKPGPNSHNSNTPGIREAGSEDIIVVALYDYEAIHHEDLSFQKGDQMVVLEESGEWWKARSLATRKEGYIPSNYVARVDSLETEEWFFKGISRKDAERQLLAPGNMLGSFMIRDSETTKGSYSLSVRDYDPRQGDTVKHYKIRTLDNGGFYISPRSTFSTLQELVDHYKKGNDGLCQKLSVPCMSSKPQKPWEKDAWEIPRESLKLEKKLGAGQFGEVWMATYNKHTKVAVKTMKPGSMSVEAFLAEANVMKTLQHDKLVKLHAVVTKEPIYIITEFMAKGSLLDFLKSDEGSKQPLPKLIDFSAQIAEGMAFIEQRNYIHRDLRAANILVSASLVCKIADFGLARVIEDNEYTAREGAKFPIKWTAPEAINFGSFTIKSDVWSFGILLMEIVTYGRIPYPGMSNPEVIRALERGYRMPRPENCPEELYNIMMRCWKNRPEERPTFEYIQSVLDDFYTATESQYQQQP
# Starred values were filed as active, the others as inactive; · = no result given; [ ] = another dose, or the depositor's remark.
SMILES,Wee1 degr inh,TbHK1 inh,14-3-3 Bad inh,MDM2 E3 inh,Hck-Nef inh
CC(C)NC(=S)Nc1ccc2cn[nH]c2c1,3,0,-2,-13,2
O=C1C(Cl)=C(N2CCCCC2)C(=O)C(Cl)=C1c1cnc(N2CCCCC2)s1,0,-4,27,72*,-4
Cc1ccc(NC(=O)CN2C(=O)S/C(=C\c3cccn3-c3cccc(C(=O)O)c3)C2=O)cc1C,-2,12,-8,-10,50*
OCCN1CCN(CC(O)COc2ccc(-c3ccccc3)cc2)CC1 (stereo not given),0,3,84*,-8,1
Cc1onc(-c2c(F)cccc2Cl)c1C(=O)OCC(=O)c1c[nH]c2ccccc12,2,-2,2,·,17
O=C(CNC(=O)c1ccc(-c2ccccc2)cc1)OCc1c(F)cccc1Cl,3,0,-5,-5,6
Cc1cc(NC(=O)C(C)C)ncc1NC(=O)Cc1ccccc1,10*,7,-12,-14,4
CCOC(=O)c1cccnc1SCC(=O)N(CC)c1cccc(C)c1,0,-5,-6,-59,1
N=C1C(c2nc(-c3ccc(Cl)cc3)cs2)=C(O)CN1NC(=O)c1ccc(O)cc1,-1,-10,77*,·,45
CCN(CC)c1nc2c(c(=O)n(C)c(=O)n2C)n1CC(=O)c1ccccc1,-2,-11,-1,-2,8
O=C(NCc1cccnc1)C(=O)NCC1OCCN1S(=O)(=O)c1ccc(F)cc1 (stereo not given),9.2*,2,-5,·,-7
COc1ccc(CCNC(=O)COC(=O)CCC(=O)c2ccc(F)cc2)cc1,11*,0,3,0,8
CC(C)(C)C1CCC(OCC(O)CN2CCN(c3ccccc3)CC2)CC1 (stereo not given),3,-4,75*,-16,0
CC(=C/C(=O)O)/C(=C/c1ccccc1)C(=O)O,0,-5,5,-10,5
CCOC(=O)CNC(=O)CNC(=O)c1nn(-c2ccc(OC)c(Cl)c2)c(=O)c2ccccc12,-2,-1,-14,-10,22
Cc1oc2nc(SCC(=O)N3CCCCC3)nc(N)c2c1C,-2,0,-2,-1,2
Nc1cc(=O)[nH]c(SCC(=O)Nc2ccc3c(c2)CCC3)n1,9.6*,3,-9,-7,24
COc1ccc(CN2C(=O)c3cccnc3C2Nc2ccc(OC)c(Cl)c2)cc1 (stereo not given),0,-3,83*,-8,3
N#C/C(=C\C1=C(N2CCOCC2)C(=C\c2ccc(Cl)cc2)/CC1)C(=O)Nc1ccccc1F,-1,-6,73*[fluorescence artefact?],-1,13
CCOC(=O)C1(Cc2ccc(OC)cc2)CCN(C(=O)CCn2cccn2)CC1,7,-4,2,-8,18
O=Cc1ccc(O)c(O)c1,0,-26,-9,·,-3
COc1ccc(C(=O)Nc2cc(Cl)ccc2OC(=O)c2ccc(OC)cc2)cc1,3,0,-6,-12,1
CCOC(=O)C1=C(O)/C(=C/c2ccc(-c3ccccc3C(=O)O)o2)SC1=Nc1ccc(OC)cc1,8,-8,5,-10,1
CC1CCc2nc(NC(=O)C3CC3)sc2C1 (stereo not given),1,-11,10,-15,1
CC(C)c1nnc(NC(=O)C2CCCN2C(=O)Nc2ccccc2F)s1 (stereo not given),-2,4,2,-45,10
COc1ccc(-c2ccc(/C=C3/C(=N)N4C=CSC4=NC3=O)o2)c([N+](=O)[O-])c1,2,-18,73*[fluorescence artefact?],·,30
O=Cc1ccc(-c2cccc([N+](=O)[O-])c2)o1,10*,-45,17,-73,20
Cc1cc(C)nc(NS(=O)(=O)c2ccc(N)cc2)n1,-2,9,4,·,1
O=c1c2ccsc2ncn1Cc1ccccc1F,15*,1,-4,-22,2
O=C(CN1CCN(C2CCCCC2)CC1)Nc1ccc(Br)cc1,0,0,4,-13,17
